Laboratory results taken from ChEMBL document CHEMBL3351600, “Sulfur, selenium and tellurium pseudopeptides: synthesis and biological evaluation” (Bioorg Med Chem, 2014).

Experiments:
[1] = Growth inhibition of human RXF393 cells after 48 hrs; format: functional; conditions: RXF 393, 48 h
Summary of the method: (§1)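 NCI-60 human tumour cell line panel screen run at the US National Cancer Institute under its standard cytotoxicity protocol. It covers leukaemia, NSCLC, colon, CNS, melanoma, ovarian, renal, prostate and breast lines. An initial single-dose test was followed by five-dose testing with 48 h compound exposure.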

[2] = Growth inhibition of human UO31 cells after 48 hrs; format: functional; conditions: UO-31, 48 h; for TGI: read-out: pTGI (converted)
Summary of the method: (§2)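 Run by the NCI 58-cell-line screen under its standard cytotoxicity protocol. Compounds were first tested at a single dose, then at five doses. Cells were exposed to compound for 48 h.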

MDA-MB-231 = experiment: Growth inhibition of human MDA-MB-231 cells after 48 hrs; format: functional; conditions: MDA-MB-231, 48 h; for TGI: read-out: pTGI (converted); summary of the method: as §1
[3] = Growth inhibition of human BT549 cells after 48 hrs; format: functional; conditions: BT-549, 48 h; summary of the method: as §1
T47D = experiment: Growth inhibition of human T47D cells after 48 hrs; format: functional; conditions: for TGI: read-out: pTGI (converted); summary of the method: as §2
[4] = Cytotoxicity against human fibroblasts assessed as cell viability after 24 hrs incubation by MTT assay; format: cell-based; conditions: Fibroblast
Summary of the method: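 Cell lines came from DSMZ; primary human fibroblasts served as non-cancer controls. Cells were grown in medium with 10% FCS, seeded at 50,000 cells/ml, and grown 2 days at 37 °C, 10% CO2. Serial dilutions were then added for 24 h. MTT (final 0.5 mg/ml) was added for 2 h. Formazan was pelleted, PBS-washed, dissolved in isopropanol/0.4% HCl and read at 590 nm. Two parallel experiments were run. IC50 was taken as the concentration giving 50% of untreated-control absorbance.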

[5] = Octanol-water partition coefficient, log P of the compound by HPLC analysis; format: physicochemical
Summary of the method: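 Lipophilicity was measured by reversed-phase HPLC on a Nucleosil C18 column with isocratic water/methanol (3:1) at 0.5 ml/min and UV detection at 230 and 245 nm. Dead time was set with thiourea (t0 0.728 min). Retention factor was k = (tR − t0)/t0, and log P came from a calibration against at least six reference compounds.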

Mycolicibacterium phlei = experiment: Antimicrobial activity against Mycobacterium phlei assessed as inhibition at 20 ug/6 mm disk after 1 to 2 days by agar diffusion assay; format: functional
Summary of the method: (§3)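 Standard agar diffusion: 6-mm paper disks loaded with 20 µg of compound were placed on inoculated plates. Inhibition-zone diameter (mm) was read after 1 and 2 days of growth.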

Klebsiella pneumoniae = experiment: Antimicrobial activity against Klebsiella pneumoniae assessed as inhibition at 20 ug/6 mm disk after 1 to 2 days by agar diffusion assay; format: functional; summary of the method: as §3
[6] = Lipophilicity, log K of the compound by HPLC analysis
HL-60(TB) = experiment: Growth inhibition of human HL-60(TB) cells after 48 hrs; format: functional; conditions: HL-60, 48 h; for CC50: read-out: pLC50 (the source's name) (converted); for TGI: read-out: pTGI (converted); summary of the method: as §1
K562 = experiment: Growth inhibition of human K562 cells after 48 hrs; format: functional; conditions: K562, 48 h; for CC50: read-out: pLC50 (the source's name) (converted); for TGI: read-out: pTGI (converted); summary of the method: as §1
NCI-H23 = experiment: Growth inhibition of human NCI-H23 cells after 48 hrs; format: functional; conditions: NCI-H23, 48 h; for CC50: read-out: pLC50 (the source's name) (converted); summary of the method: as §1
NCI-H460 = experiment: Growth inhibition of human NCI-H460 cells after 48 hrs; format: functional; conditions: NCI-H460, 48 h; for CC50: read-out: pLC50 (the source's name) (converted); summary of the method: as §1
NCI-H522 = experiment: Growth inhibition of human NCI-H522 cells after 48 hrs; format: functional; conditions: NCI-H522, 48 h; for CC50: read-out: pLC50 (the source's name) (converted); for TGI: read-out: pTGI (converted); summary of the method: as §1
[7] = Growth inhibition of human COLO205 cells after 48 hrs; format: functional; conditions: COLO 205, 48 h; for CC50: read-out: pLC50 (the source's name) (converted); for TGI: read-out: pTGI (converted); summary of the method: as §1
HT-29 = experiment: Growth inhibition of human HT-29 cells after 48 hrs; format: functional; conditions: HT-29, 48 h; for CC50: read-out: pLC50 (the source's name) (converted); for TGI: read-out: pTGI (converted); summary of the method: as §1
[8] = Growth inhibition of human SF539 cells after 48 hrs; format: functional; conditions: SF-539, 48 h; for CC50: read-out: pLC50 (the source's name) (converted); for TGI: read-out: pTGI (converted); summary of the method: as §1
SNB-19 = experiment: Growth inhibition of human SNB19 cells after 48 hrs; format: functional; conditions: SNB-19, 48 h; for CC50: read-out: pLC50 (the source's name) (converted); summary of the method: as §2
SNB-75 = experiment: Growth inhibition of human SNB75 cells after 48 hrs; format: functional; conditions: SNB-75, 48 h; for CC50: read-out: pLC50 (the source's name) (converted); for TGI: read-out: pTGI (converted); summary of the method: as §2
Malme-3M = experiment: Growth inhibition of human MALME-3M cells after 48 hrs; format: functional; conditions: for CC50: read-out: pLC50 (the source's name) (converted); for TGI: read-out: pTGI (converted); summary of the method: as §1
M14 = experiment: Growth inhibition of human M14 cells after 48 hrs; format: functional; conditions: M14, 48 h; for CC50: read-out: pLC50 (the source's name) (converted); for TGI: read-out: pTGI (converted); summary of the method: as §1
SK-MEL-2 = experiment: Growth inhibition of human SK-MEL-2 cells after 48 hrs; format: functional; conditions: SK-MEL-2, 48 h; for CC50: read-out: pLC50 (the source's name) (converted); for TGI: read-out: pTGI (converted); summary of the method: as §1
SK-MEL-28 = experiment: Growth inhibition of human SK-MEL-28 cells after 48 hrs; format: functional; conditions: SK-MEL-28, 48 h; for CC50: read-out: pLC50 (the source's name) (converted); for TGI: read-out: pTGI (converted); summary of the method: as §1
SK-MEL-5 = experiment: Growth inhibition of human SK-MEL-5 cells after 48 hrs; format: functional; conditions: SK-MEL-5, 48 h; for CC50: read-out: pLC50 (the source's name) (converted); for TGI: read-out: pTGI (converted); summary of the method: as §2
[9] = Growth inhibition of human UACC62 cells after 48 hrs; format: functional; conditions: UACC-62, 48 h; for CC50: read-out: pLC50 (the source's name) (converted); for TGI: read-out: pTGI (converted); summary of the method: as §2
IGROV-1 = experiment: Growth inhibition of human IGROV1 cells after 48 hrs; format: functional; conditions: IGROV-1, 48 h; for CC50: read-out: pLC50 (the source's name) (converted); for TGI: read-out: pTGI (converted); summary of the method: as §1
[10] = Growth inhibition of human OVCAR3 cells after 48 hrs; format: functional; conditions: OVCAR-3, 48 h; for CC50: read-out: pLC50 (the source's name) (converted); for TGI: read-out: pTGI (converted); summary of the method: as §1
SK-OV-3 = experiment: Growth inhibition of human SKOV3 cells after 48 hrs; format: functional; conditions: SK-OV-3, 48 h; for CC50: read-out: pLC50 (the source's name) (converted); for TGI: read-out: pTGI (converted); summary of the method: as §2
786-0 = experiment: Growth inhibition of human 786-0 cells after 48 hrs; format: functional; conditions: 786-0, 48 h; for TGI: read-out: pTGI (converted); summary of the method: as §1
[11] = Growth inhibition of human LOXIMVI cells after 48 hrs; format: functional; conditions: LOX IMVI; summary of the method: as §1

## COc1ccc(N(CC(=O)NCCC[Te]c2ccccc2)C(=O)CCSC2=C(C)C(=O)c3ccccc3C2=O)cc1
[1]
  GI50: 1860 nM
  LC50: 7.94 µM
[1]; read-out: pTGI (converted)
  TGI: 3.8 µM
[2]
  GI50: 1660 nM
  LC50: 8.71 µM
  TGI: 2.19 µM
MDA-MB-231
  GI50: 1230 nM
  LC50: 14.8 µM
  TGI: 3.89 µM
[3]
  LC50 (concentration killing 50% of cells): 16.6 µM
T47D
  GI50: 1.55 µM
  TGI: 3.55 µM
[4]
  IC50: 4 µM
[5]
  logP: 1.97
Mycolicibacterium phlei
  diameter of the inhibition zone (DIZ): 15 mm
Klebsiella pneumoniae
  diameter of the inhibition zone (DIZ): 12 mm
[6]
  log K: -0.54
HL-60(TB)
  GI50: 2880 nM
  CC50: > 100 µM
  TGI: 6.76 µM
K562
  GI50: 1.95 µM
  CC50: > 100 µM
  TGI: 5.13 µM
NCI-H23
  CC50: 20.4 µM
NCI-H460
  CC50: 4.68 µM
NCI-H522
  GI50: 1070 nM
  CC50: > 100 µM
  TGI: 3.39 µM
[7]
  GI50: 1860 nM
  CC50: 6.61 µM
  TGI: 3.47 µM
HT-29
  GI50: 1620 nM
  CC50: 50.1 µM
  TGI: 4.9 µM
[8]
  GI50: 2140 nM
  CC50: 7.08 µM
  TGI: 3.89 µM
SNB-19
  CC50: 56.2 µM
SNB-75
  GI50: 1.82 µM
  CC50: 45.7 µM
  TGI: 6.92 µM
Malme-3M
  GI50: 2.24 µM
  CC50: 8.32 µM
  TGI: 4.37 µM
M14
  GI50: 759 nM
  CC50: 5.25 µM
  TGI: 2.14 µM
SK-MEL-2
  GI50: 2290 nM
  CC50: 14.8 µM
  TGI: 5.01 µM
SK-MEL-28
  GI50: 2090 nM
  CC50: 12 µM
  TGI: 4.68 µM
SK-MEL-5
  GI50: 1620 nM
  CC50: 5.75 µM
  TGI: 3.09 µM
[9]
  GI50: 1910 nM
  CC50: 19.1 µM
  TGI: 4.9 µM
IGROV-1
  GI50: 776 nM
  CC50: 5.37 µM
  TGI: 2.19 µM
[10]
  GI50: 1170 nM
  CC50: 5.62 µM
  TGI: 2.04 µM
SK-OV-3
  GI50: 1860 nM
  CC50: 8.71 µM
  TGI: 3.98 µM
786-0
  GI50: 2090 nM
  LC50: 8.91 µM
  TGI: 4.37 µM

## COc1ccc(N(CC(=O)NCCC[Te]c2ccccc2)C(=O)CNC(=O)OC(C)(C)C)cc1
[2]
  GI50: 2400 nM
  LC50: > 100 µM
  TGI: 9.12 µM
MDA-MB-231
  GI50: 1910 nM
  TGI: 3.89 µM
[3]
  GI50: 1700 nM
  LC50 (concentration killing 50% of cells): > 100 µM
[3]; read-out: pTGI (converted)
  TGI: 4.9 µM
T47D
  GI50: 11.2 µM
  LC50: > 100 µM
  TGI: 40.7 µM
[11]
  GI50: 2340 nM
  LC50: 34.7 µM
[11]; read-out: pTGI (converted)
  TGI: 5.75 µM
[4]
  IC50: 25 µM
[5]
  logP: 4.2
Mycolicibacterium phlei
  diameter of the inhibition zone (DIZ): 12 mm
Klebsiella pneumoniae
  diameter of the inhibition zone (DIZ): 12 mm
[6]
  log K: 0.05
HL-60(TB)
  GI50: 2090 nM
  CC50: > 100 µM
  TGI: 5.62 µM
K562
  GI50: 5.5 µM
  CC50: > 100 µM
  TGI: > 100 µM
NCI-H23
  GI50: 2510 nM
  CC50: > 100 µM
NCI-H23; read-out: pTGI (converted)
  TGI: 6.61 µM
NCI-H460
  GI50: 447 nM
  CC50: 7.59 µM
NCI-H460; read-out: pTGI (converted)
  TGI: 1860 nM
NCI-H522
  GI50: 2570 nM
  CC50: 56.2 µM
  TGI: 10.5 µM
[7]
  GI50: 2000 nM
  CC50: 7.24 µM
  TGI: 3.8 µM
HT-29
  GI50: 3800 nM
  CC50: > 100 µM
  TGI: 13.8 µM
[8]
  GI50: 2140 nM
  CC50: 15.8 µM
  TGI: 4.79 µM
SNB-19
  GI50: 8.71 µM
  CC50: > 100 µM
SNB-19; read-out: pTGI (converted)
  TGI: 9.55 µM
SNB-75
  GI50: 6.61 µM
  CC50: 36.3 µM
  TGI: 7.41 µM
Malme-3M
  GI50: 15.8 µM
  CC50: 69.2 µM
  TGI: 33.1 µM
M14
  GI50: 3550 nM
  CC50: 45.7 µM
  TGI: 10.7 µM
SK-MEL-2
  GI50: 3020 nM
  CC50: > 100 µM
  TGI: 6.76 µM
SK-MEL-28
  GI50: 3090 nM
  CC50: 36.3 µM
  TGI: 10 µM
SK-MEL-5
  GI50: 3160 nM
  CC50: 34.7 µM
  TGI: 9.12 µM
[9]
  GI50: 1660 nM
  CC50: 8.71 µM
  TGI: 3.8 µM
IGROV-1
  GI50: 2240 nM
  CC50: 25.7 µM
  TGI: 5.37 µM
[10]
  GI50: 3020 nM
  CC50: 100 µM
  TGI: 7.94 µM
SK-OV-3
  GI50: 2340 nM
  CC50: 10 µM
  TGI: 4.79 µM
786-0
  GI50: 3720 nM
  LC50: 56.2 µM
  TGI: 12.9 µM
